The campaign covered roughly 24,000 compounds. Fewer than 10 were called active. Rule as the data show it: active = caspase activation above about 5.9%; inconclusive = no clear call, values can overlap the other calls; inactive = below about 2.2%. The list is a sample of the results.
Assay: Bcl2-A1 antagonists releasing BIM, apoptosis – cell-based, luminescence, HTS, two replicates, primary screen (AID 2465)
Conditions: MEF A1-2A-BIM cells, caspase-Glo luminescence, 3 h; hits give high values; percent of clofoctol response, DMSO zero; concentration not given here
Method in brief: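 Evaluation: Caspase-3/7 activity from luminescence increase | Assay system: A1-2A-BIM mouse embryonic fibroblasts | Quantity: 2500 MEF cells/well | Medium: RPMI-1640 plus 10% FBS | Detection: Caspase-Glo 3/7 luminescence, 1 h at room temperature | Dosing: 50 nL compound per well, pinned | Timing: Cells settled overnight, compound exposure 3 h at 37 °C, 5% CO2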

Caspase activation, inactive:
C[C@H](CO)N1C[C@H](C)[C@@H](CN(C)Cc2ccc(-c3ccccc3)cc2)Oc2ccc(NC(=O)CCCN(C)C)cc2CC1=O 0.389%
C[C@@H]1CCCCO[C@@H](CN(C)C(=O)C2CCCCC2)[C@H](C)CN([C@H](C)CO)C(=O)c2cc(NC(=O)CCC(F)(F)F)ccc2O1 -0.546%
COc1ccc(S(=O)(=O)N(C)C[C@@H]2Oc3ccc(NC(=O)C4CC4)cc3CC(=O)N([C@@H](C)CO)C[C@H]2C)cc1 -0.0568%
C[C@@H]1CN([C@H](C)CO)C(=O)c2cc(NC(=O)NC3CCCCC3)ccc2O[C@@H](C)CCCCO[C@H]1CN(C)C(=O)Nc1ccccc1 -0.462%
C[C@H](CO)N1C[C@H](C)[C@@H](CN(C)Cc2ccc(C(=O)O)cc2)OCCCC[C@H](C)Oc2ccc(NC(=O)c3ccccc3)cc2C1=O -0.0294%
Cc1noc(C)c1NC(=O)Nc1ccc2c(c1)CC(=O)N([C@@H](C)CO)C[C@@H](C)[C@H](CN(C)C(=O)NC1CCCCC1)O2 -0.291%
Cc1ccc(S(=O)(=O)Nc2ccc3c(c2)C(=O)N([C@@H](C)CO)C[C@@H](C)[C@@H](CN(C)Cc2ccc(C(F)(F)F)cc2)OCCCC[C@@H](C)O3)cc1 0.898%
CNC[C@H]1OCCCC[C@H](C)Oc2ccc(NS(=O)(=O)c3ccc(Cl)cc3)cc2C(=O)N([C@@H](C)CO)C[C@@H]1C -0.41%
COc1ccc(NC(=O)N(C)C[C@@H]2Oc3ccc(NC(=O)CCN4CCOCC4)cc3C(=O)N([C@@H](C)CO)C[C@H]2C)cc1 0.238%
C[C@@H]1CCCCO[C@H](CN(C)Cc2ccccc2)[C@H](C)CN([C@H](C)CO)C(=O)c2cc(NS(=O)(=O)c3ccc(Cl)cc3)ccc2O1 -0.0813%
C[C@H](CO)N1C[C@H](C)[C@H](CN(C)S(=O)(=O)c2ccccc2)Oc2c(NC(=O)CCCCCC(=O)Nc3ccccc3N)cccc2C1=O -0.28%
C[C@H](CO)N1C[C@H](C)[C@H](CN(C)S(C)(=O)=O)Oc2ccc(NC(=O)c3ccncc3)cc2CC1=O -0.8%
C[C@H]1CN([C@@H](C)CO)C(=O)CCCn2cc(nn2)CO[C@H]1CN(C)C(=O)Nc1cccc(C(F)(F)F)c1 -0.271%
COc1ccc(NC(=O)Nc2ccc3c(c2)C(=O)N([C@@H](C)CO)C[C@H](C)[C@@H](CN(C)C(=O)Nc2cccc4ccccc24)OCCCC[C@@H](C)O3)cc1 0.279%
C[C@H](CO)N1C[C@H](C)[C@@H](CN(C)S(=O)(=O)c2ccccc2)Oc2ccc(NC(=O)Nc3ccc(F)cc3)cc2CC1=O -0.112%
C[C@@H]1CN([C@H](C)CO)C(=O)c2cc(NC(=O)C3CCCCC3)ccc2O[C@H]1CN(C)C(=O)Nc1ccccc1 -0.382%
C[C@H]1CN([C@@H](C)CO)C(=O)CCCn2cc(nn2)CO[C@@H]1CN(C)C(=O)Nc1ccccc1 0.231%
COc1ccc(NC(=O)N(C)C[C@@H]2Oc3ccc(NS(=O)(=O)c4ccc(Cl)cc4)cc3C(=O)N([C@H](C)CO)C[C@@H]2C)cc1 0.258%
C[C@@H]1CN([C@@H](C)CO)C(=O)CCCn2cc(nn2)CO[C@@H]1CN(C)Cc1ccccc1C(=O)O 0.264%
O=C(CCCCC(=O)N/N=C/c1ccc[nH]1)NO -0.0327%
COc1ccc(NC(=O)N(C)C[C@H]2OCCCC[C@@H](C)Oc3ccc(NS(=O)(=O)c4ccc(F)cc4)cc3C(=O)N([C@@H](C)CO)C[C@@H]2C)cc1 -0.991%
COC(=O)CCCCCCC(=O)N/N=C/c1cccs1 0.382%
C[C@H](CO)N1C[C@H](C)[C@H](CN(C)C(=O)Nc2cccc3ccccc23)OCCCC[C@H](C)Oc2ccc(NC(=O)Nc3ccc4c(c3)OCO4)cc2C1=O 0.835%
Cc1noc(C)c1S(=O)(=O)Nc1ccc2c(c1)C(=O)N([C@@H](C)CO)C[C@H](C)[C@H](CN(C)CC1CCCCC1)OCCCC[C@H](C)O2 -0.748%
C[C@@H]1CN([C@@H](C)CO)C(=O)c2cc(NS(=O)(=O)c3cccs3)ccc2O[C@@H](C)CCCCO[C@@H]1CN(C)C(=O)NC1CCCCC1 -0.476%
Cc1ccc(S(=O)(=O)N(C)C[C@H]2Oc3c(NC(=O)c4ccc(-c5nccs5)cc4)cccc3C(=O)N([C@H](C)CO)C[C@H]2C)cc1 -0.882%
Cc1ccc(S(=O)(=O)N(C)C[C@H]2OCCCC[C@@H](C)Oc3ccc(NC(=O)NC4CCCCC4)cc3C(=O)N([C@H](C)CO)C[C@@H]2C)cc1 -0.124%
C[C@@H]1CN([C@H](C)CO)C(=O)c2cc(NC(=O)Nc3ccc(F)cc3)ccc2O[C@@H]1CN(C)Cc1ccc(Cl)c(Cl)c1 0.0143%
C[C@H]1CN([C@@H](C)CO)C(=O)c2cccc(NS(=O)(=O)c3cccs3)c2O[C@H]1CN(C)Cc1ccc(C(=O)Nc2ccccc2N)cc1 -0.485%
C[C@@H]1CN([C@H](C)CO)C(=O)Cc2cc(NC(=O)Nc3ccc4c(c3)OCO4)ccc2O[C@@H]1CN(C)Cc1ccc(C(=O)Nc2ccccc2N)cc1 -1.67%
O=C(CCCCCC(=O)N/N=C/c1ccc[nH]1)NO -0.622%
C[C@@H]1CCCCO[C@@H](CN(C)Cc2ccc3c(c2)OCO3)[C@@H](C)CN([C@@H](C)CO)C(=O)c2cc(NC(=O)C3CCCCC3)ccc2O1 1.06%
Cc1noc(C)c1NC(=O)N(C)C[C@@H]1OCCCC[C@H](C)Oc2ccc(NC(=O)NC3CCCCC3)cc2C(=O)N([C@H](C)CO)C[C@H]1C -1.23%
Cc1noc(C)c1S(=O)(=O)N(C)C[C@H]1OCCCC[C@@H](C)Oc2ccc(NC(=O)c3ccccc3)cc2C(=O)N([C@@H](C)CO)C[C@H]1C 0.679%
C[C@@H]1CCCCO[C@@H](CN(C)Cc2ccncc2)[C@H](C)CN([C@H](C)CO)C(=O)c2cc(NC(=O)NC3CCCCC3)ccc2O1 0.887%
C[C@@H]1CCCCO[C@@H](CN(C)C(=O)C2CCCCC2)[C@H](C)CN([C@H](C)CO)C(=O)c2cc(NC(=O)c3ccccc3)ccc2O1 -0.0371%
CNC[C@@H]1Oc2ccc(NC(=O)C3CCCCC3)cc2CC(=O)N([C@@H](C)CO)C[C@H]1C -2%
Cc1noc(C)c1NC(=O)Nc1ccc2c(c1)CC(=O)N([C@@H](C)CO)C[C@H](C)[C@H](CN(C)S(=O)(=O)c1c(C)noc1C)O2 -0.264%
C[C@@H]1CN([C@H](C)CO)C(=O)Cc2cc(NC(=O)C3CCCCC3)ccc2O[C@H]1CN(C)S(=O)(=O)c1ccc(Cl)cc1 -0.597%
Cc1noc(C)c1NC(=O)N(C)C[C@H]1OCCCC[C@H](C)Oc2ccc(NC(=O)Cc3ccccc3)cc2C(=O)N([C@H](C)CO)C[C@@H]1C -0.000815%
Cc1noc(C)c1S(=O)(=O)N(C)C[C@@H]1OCCCC[C@H](C)Oc2ccc(NC(=O)NC3CCCCC3)cc2C(=O)N([C@@H](C)CO)C[C@H]1C 2.87%
COc1cc(O)cc(OC)c1/C=N/NC(=O)c1ccccc1O -0.325%
C[C@@H]1CCCCO[C@@H](CN(C)C(=O)Nc2cccc3ccccc23)[C@H](C)CN([C@@H](C)CO)C(=O)c2cc(NS(=O)(=O)c3ccccc3)ccc2O1 0.255%
COc1ccc(S(=O)(=O)Nc2ccc3c(c2)C(=O)N([C@@H](C)CO)C[C@H](C)[C@@H](CN(C)C(=O)Nc2ccc4c(c2)OCO4)OCCCC[C@@H](C)O3)cc1 0.557%
C[C@H]1CCCCO[C@@H](CN(C)Cc2ccc3c(c2)OCO3)[C@@H](C)CN([C@@H](C)CO)C(=O)c2cc(NC(=O)c3ccccc3)ccc2O1 -0.254%
C[C@@H]1CN([C@@H](C)CO)C(=O)c2cc(NC(=O)Nc3ccccc3)ccc2O[C@H]1CN(C)S(=O)(=O)c1ccccc1 -0.0866%
C[C@@H]1CCCCO[C@H](CN(C)C(=O)Nc2cccc3ccccc23)[C@H](C)CN([C@@H](C)CO)C(=O)c2cc(NC(=O)CCCN(C)C)ccc2O1 -0.756%
COc1ccc(CN(C)C[C@@H]2OCCCC[C@H](C)Oc3ccc(NS(=O)(=O)c4ccc(F)cc4)cc3C(=O)N([C@@H](C)CO)C[C@@H]2C)cc1 0.494%
O=C(NO)c1cccc(C(=O)N/N=C/c2c[nH]c3ccccc23)c1 -1.04%
C[C@@H]1CN([C@@H](C)CO)C(=O)CCCn2nncc2CO[C@@H]1CN(C)S(=O)(=O)c1ccc(-c2ccccc2)cc1 -0.179%
Cc1ccc(S(=O)(=O)Nc2ccc3c(c2)C(=O)N([C@H](C)CO)C[C@H](C)[C@H](CN(C)C(=O)Nc2ccc4c(c2)OCO4)OCCCC[C@@H](C)O3)cc1 -0.5%
C[C@@H]1CCCCO[C@@H](CN(C)Cc2ccccc2)[C@H](C)CN([C@H](C)CO)C(=O)c2cc(NC(=O)Nc3cccc4ccccc34)ccc2O1 1.29%
C[C@@H]1CCCCO[C@@H](CN(C)CC2CCCCC2)[C@H](C)CN([C@H](C)CO)C(=O)c2cc(NC(=O)C3CCCCC3)ccc2O1 0.00789%
CC(C)NC(=O)Nc1ccc2c(c1)C(=O)N([C@H](C)CO)C[C@H](C)[C@@H](CN(C)Cc1ccc3c(c1)OCO3)OCCCC[C@H](C)O2 -0.756%
CNC[C@H]1OCCCC[C@@H](C)Oc2ccc(NS(C)(=O)=O)cc2C(=O)N([C@@H](C)CO)C[C@H]1C -0.624%
COc1ccc(S(=O)(=O)Nc2ccc3c(c2)C(=O)N([C@H](C)CO)C[C@@H](C)[C@H](CN(C)C(=O)c2ccncc2)OCCCC[C@@H](C)O3)cc1 0.262%
C[C@H]1CN([C@@H](C)CO)C(=O)CCCn2cc(nn2)CO[C@@H]1CN(C)S(=O)(=O)c1ccccc1C#N 0.483%
C[C@H]1CN([C@@H](C)CO)C(=O)Cc2cc(NC(=O)CCCCCC(=O)Nc3ccccc3N)ccc2O[C@@H]1CN(C)Cc1ccncc1 -0.722%
CC(C)NC(=O)Nc1ccc2c(c1)C(=O)N([C@@H](C)CO)C[C@@H](C)[C@H](CN(C)Cc1ccc(Cl)c(Cl)c1)OCCCC[C@H](C)O2 -1.26%
COc1ccc(NC(=O)N(C)C[C@H]2OCCCC[C@H](C)Oc3ccc(NC(=O)NC4CCCCC4)cc3C(=O)N([C@@H](C)CO)C[C@@H]2C)cc1 -0.198%
C[C@@H]1CN([C@H](C)CO)C(=O)c2cc(NC(=O)Cn3cnnn3)ccc2O[C@@H]1CN(C)C(=O)Nc1ccc2c(c1)OCO2 -0.00909%
C[C@H](CO)N1C[C@H](C)[C@@H](CN(C)CC2CC2)OCCCC[C@H](C)Oc2ccc(NC(=O)Cc3ccccc3)cc2C1=O 0.105%
CCCN(C)C[C@@H]1OCCCC[C@@H](C)Oc2ccc(NC(=O)Nc3ccc(C(F)(F)F)cc3)cc2C(=O)N([C@H](C)CO)C[C@H]1C 1.62%
C[C@H](CO)N1C[C@H](C)[C@@H](CN(C)Cc2ccncc2)Oc2ccc(NS(=O)(=O)c3ccc(Cl)cc3)cc2CC1=O -1.19%

Source: PubChem BioAssay AID2465 (Broad Institute, 2010)
